Laboratory results published in ChEMBL document CHEMBL5356984 (RSC Med Chem, 2023).

Key:
HEK-293T = assay: Cytotoxicity against HEK293T cells assessed as cell growth inhibition measured after 48 hrs by MTT assay; format: functional, cell-based; conditions: Homo sapiens
Procedure, shortened: (§1)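 MTT cell viability read-out; IC50 obtained by non-linear regression of concentration–response data; values are mean ± SD of three independent experiments.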

[1] = Thermal stability of compound in boiling toluene at 120 degreeC assessed as time taken for compound decomposition at 1 mg/ml by HPLC analysis; format: physicochemical; conditions: read-out: T50
MCF7 [2] = assay: Antiproliferative activity against human MCF7 cells assessed as inhibition of cell viability measured after 48 hrs by MTT assay; format: functional, cell-based; conditions: MCF7, 48 h; procedure, shortened: as §1
MDA-MB-468 = assay: Antiproliferative activity against human MDA-MB-468 cells assessed as inhibition of cell viability measured after 48 hrs by MTT assay; format: functional, cell-based; conditions: MDA-MB-468, 48 h; procedure, shortened: as §1
MCF7 [3] = assay: Antiproliferative activity against human MCF7 cells assessed as inhibition of cell viability at 20 uM measured after 48 hrs by MTT assay relative to control; format: functional
MDA-MB-231 = assay: Antiproliferative activity against human MDA-MB-231 cells assessed as inhibition of cell viability measured after 48 hrs by MTT assay; format: functional, cell-based; conditions: MDA-MB-231, 48 h; procedure, shortened: as §1
HCC1806 = assay: Antiproliferative activity against human HCC1806 cells assessed as inhibition of cell viability measured after 48 hrs by MTT assay; format: functional, cell-based; conditions: HCC1806, 48 h; procedure, shortened: as §1
SK-BR-3 = assay: Antiproliferative activity against human SK-BR-3 cells assessed as inhibition of cell viability measured after 48 hrs by MTT assay; format: functional, cell-based; conditions: SK-BR-3, 48 h; procedure, shortened: as §1
BT-474 = assay: Antiproliferative activity against human BT-474 cells assessed as inhibition of cell viability measured after 48 hrs by MTT assay; format: functional, cell-based; conditions: BT-474, 48 h; procedure, shortened: as §1

half-life at 1 mg/ml [1] [min] | IC50 (MCF7 [2]) [µM] | IC50 (MDA-MB-468) [µM] | IC50 (MDA-MB-231) [µM] | IC50 (HCC1806) [µM] | IC50 (SK-BR-3) [µM] | IC50 (BT-474) [µM] | SMILES | IC50 (HEK-293T) [µM] | inhibition at 20 µM (MCF7 [3]) [%]
– | – | – | – | – | – | – | CO[C@@H]1[C@@H](OC(N)=O)[C@@H](O)[C@H](Oc2ccc3c(O)c(NC(=O)c4ccc(O)c(CC=C(C)C)c4)c(=O)oc3c2C)OC1(C)C [NOVOBIOCIN] | > 100 | –
< 5 | – | – | – | – | – | – | CC(C)=CCC[C@]1(C)/C=C/[C@@H](OC(=O)C=C(C)C)[C@](C)(O)/C=C/C(=O)/C(CN2CCN(C)CC2)=C\C1 | – | –
– | 12.9 | > 20 | 8.14 | 13.2 | – | – | CN1CCN(/C=C/C(=O)/C=C/c2cccc3c2OCO3)CC1 | – | > 50
– | 16.7 | > 20 | 12.9 | 14.7 | – | – | COc1cc(/C=C/C(=O)/C=C/N(C)CCN(C)C)cc(OC)c1 | – | > 50
– | 14.2 | > 20 | 9.13 | 14.8 | – | – | COc1cc(/C=C/C(=O)/C=C/N2CCN(C)CC2)cc(OC)c1 | – | > 50
– | 0.13 | 0.033 | 0.15 | 0.12 | 0.033 | 0.027 | COC1=C2C[C@@H](C)C[C@H](OC)[C@H](O)[C@@H](C)/C=C(\C)[C@H](OC(N)=O)[C@@H](OC)/C=C\C=C(/C)C(=O)NC(=CC1=O)C2=O [GELDANAMYCIN] | 0.53 | –
